{"source": "paper PMC7610535", "about": "(Nature chemical biology, 2020)", "key": {"AK2": {"biological_target": "AK2 (Homo sapiens, UniProt P54819)", "assay": "Kinobead selectivity profiling: AK2", "format": "binding"}, "IMR5 cells": {"tested_on": "IMR5 cells", "assay": "BrdU/PI flow cytometry, cell cycle distribution of IMR5 cells", "format": "cell-based, human", "details": "IMR5 cells without ectopic AURORA-A, 1 µM, 18 hours", "procedure,_shortened": "(§1)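 Cells were pulsed with 10 µM BrdU for 1 h, washed in ice-cold PBS and fixed overnight in 80% ethanol at −20 °C. After a 1% BSA/PBS-T wash, they were stained 30 min at 37 °C with RNase A (24 µg/ml) and propidium iodide (54 µM), then analysed by flow cytometry. For IMR5, the EtOH-treated cells of the doxycycline-inducible line served as the non-overexpressing cells.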"}, "MV4-11 cells": {"tested_on": "MV4-11 cells", "assay": "BrdU/PI flow cytometry, cell cycle distribution of MV4-11 cells", "format": "cell-based, human", "details": "1 µM, 12 hours", "procedure,_shortened": "as §1"}, "AURORA-A [1]": {"biological_target": "T1, AURORA-A (Homo sapiens, UniProt O14965)", "T1 sequence (O14965 1-403)": "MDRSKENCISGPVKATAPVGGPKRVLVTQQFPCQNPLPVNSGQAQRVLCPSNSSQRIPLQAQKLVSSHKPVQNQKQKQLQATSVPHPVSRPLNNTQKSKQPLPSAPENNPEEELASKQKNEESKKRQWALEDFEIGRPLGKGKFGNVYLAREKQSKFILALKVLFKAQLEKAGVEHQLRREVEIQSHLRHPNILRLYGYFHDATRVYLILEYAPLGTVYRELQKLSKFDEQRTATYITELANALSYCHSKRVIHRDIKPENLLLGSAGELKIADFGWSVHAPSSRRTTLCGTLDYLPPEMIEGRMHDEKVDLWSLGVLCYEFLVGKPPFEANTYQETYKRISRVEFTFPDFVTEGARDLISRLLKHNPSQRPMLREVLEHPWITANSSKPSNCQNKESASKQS", "assay": "Immunoblot of AURORA-A in compound-treated MV4-11 cells", "format": "cell-based"}, "AURORA-A [2]": {"biological_target": "T1, AURORA-A", "assay": "AURORA-A-NanoLuc target engagement assay", "format": "binding", "details": "AURORA-A vs AURORA-B, depending on experimental conditions (BRET, Kinobeads)"}}}
{"smiles": "COc1cc(Nc2ncc3c(n2)-c2ccc(Cl)cc2C(c2c(F)cccc2OC)=NC3)ccc1C(=O)O", "note": "[Alisertib, alisertib, reference compound]", "values": [{"measurement": "Kd", "setting": "AK2", "result": 215, "unit": "nM"}, {"measurement": "cell cycle distribution", "setting": "IMR5 cells", "result": "led to G2/M arrest"}, {"measurement": "cell cycle distribution", "setting": "MV4-11 cells", "result": "almost all cells arrested in G2/M"}, {"measurement": "reduction of steady-state AURORA-A levels (in words)", "setting": "AURORA-A [1]", "result": "did not decrease AURORA-A levels, but instead substantially increased it"}, {"measurement": "difference of affinities for AURORA-A and AURORA-B", "setting": "AURORA-A [2]", "result": "3- to 50 fold"}]}
